Assay results as given in ChEMBL document CHEMBL1133675, “New substituted 1-(2,3-dihydrobenzo[1, 4]dioxin-2-ylmethyl)piperidin-4-yl derivatives with alpha(2)-adrenoceptor antagonist activity” (J Med Chem, 2000).
Calls of active or inactive are those of the source. Unless noted, the rule behind the calls is not given here.

How the values were obtained:
D(2) dopamine receptor = D(2) dopamine receptor (Rattus norvegicus, UniProt P61169); experiment: In vitro inhibition of specific binding of [3H]-YM 09151-2 to Dopamine receptor D2 site in rat striatal tissue.; format: tissue-based, Striatum
[1] = biological target: T1, Adrenergic receptor alpha-1 (Rattus norvegicus, UniProt P15823+P23944+P43140); experiment: In vitro inhibition of specific binding of [3H]- prazosin to alpha-1 adrenergic receptor site in rat brain membranes.; format: cell membranes
T1 sequence (P15823 whole entry): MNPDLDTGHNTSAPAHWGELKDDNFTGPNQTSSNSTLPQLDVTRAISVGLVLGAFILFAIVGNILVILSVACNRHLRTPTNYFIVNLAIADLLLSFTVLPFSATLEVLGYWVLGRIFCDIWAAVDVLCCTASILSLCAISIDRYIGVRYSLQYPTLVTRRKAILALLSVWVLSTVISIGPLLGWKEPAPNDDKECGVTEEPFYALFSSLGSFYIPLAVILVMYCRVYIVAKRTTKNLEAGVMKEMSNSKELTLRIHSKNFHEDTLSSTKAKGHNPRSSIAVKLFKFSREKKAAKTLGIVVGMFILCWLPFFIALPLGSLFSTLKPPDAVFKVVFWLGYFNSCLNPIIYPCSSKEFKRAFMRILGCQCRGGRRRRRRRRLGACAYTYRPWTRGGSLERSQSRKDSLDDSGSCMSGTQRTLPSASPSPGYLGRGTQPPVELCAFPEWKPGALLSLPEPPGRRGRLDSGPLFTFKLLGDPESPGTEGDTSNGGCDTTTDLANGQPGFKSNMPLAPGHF
T1 sequence (P23944 whole entry): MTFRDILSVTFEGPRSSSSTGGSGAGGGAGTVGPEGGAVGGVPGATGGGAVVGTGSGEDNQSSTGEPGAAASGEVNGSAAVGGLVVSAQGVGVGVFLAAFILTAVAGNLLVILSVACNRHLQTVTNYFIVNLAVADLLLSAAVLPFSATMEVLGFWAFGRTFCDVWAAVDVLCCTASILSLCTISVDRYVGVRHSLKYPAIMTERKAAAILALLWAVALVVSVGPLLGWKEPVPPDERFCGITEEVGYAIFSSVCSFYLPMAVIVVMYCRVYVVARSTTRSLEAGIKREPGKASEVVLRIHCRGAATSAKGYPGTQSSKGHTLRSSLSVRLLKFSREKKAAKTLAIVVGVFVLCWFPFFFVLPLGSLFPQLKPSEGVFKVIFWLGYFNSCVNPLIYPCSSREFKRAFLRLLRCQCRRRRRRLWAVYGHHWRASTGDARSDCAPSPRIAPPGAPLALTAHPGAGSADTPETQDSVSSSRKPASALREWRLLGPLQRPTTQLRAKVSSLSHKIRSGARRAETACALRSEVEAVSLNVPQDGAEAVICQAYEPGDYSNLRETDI
T1 sequence (P43140 whole entry): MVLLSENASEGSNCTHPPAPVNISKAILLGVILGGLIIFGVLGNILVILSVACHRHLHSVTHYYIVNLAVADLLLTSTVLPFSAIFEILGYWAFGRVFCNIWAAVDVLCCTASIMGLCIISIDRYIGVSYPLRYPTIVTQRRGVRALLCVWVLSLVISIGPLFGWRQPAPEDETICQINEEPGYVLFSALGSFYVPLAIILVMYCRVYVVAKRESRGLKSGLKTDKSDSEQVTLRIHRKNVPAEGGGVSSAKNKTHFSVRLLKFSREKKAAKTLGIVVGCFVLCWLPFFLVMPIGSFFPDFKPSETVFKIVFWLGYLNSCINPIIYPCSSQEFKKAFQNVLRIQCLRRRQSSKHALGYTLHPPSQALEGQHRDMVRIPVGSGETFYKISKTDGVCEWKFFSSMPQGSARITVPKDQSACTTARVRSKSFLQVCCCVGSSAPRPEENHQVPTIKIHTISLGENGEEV

[2] = biological target: T2, Adrenergic receptor alpha-2 (Rattus norvegicus, UniProt P22086+P19328+P22909); experiment: In vitro inhibition of binding of [3H]-RX-821002 to alpha-2 adrenergic receptor site in rat brain membranes.; format: cell membranes
T2 sequence (P22086 whole entry): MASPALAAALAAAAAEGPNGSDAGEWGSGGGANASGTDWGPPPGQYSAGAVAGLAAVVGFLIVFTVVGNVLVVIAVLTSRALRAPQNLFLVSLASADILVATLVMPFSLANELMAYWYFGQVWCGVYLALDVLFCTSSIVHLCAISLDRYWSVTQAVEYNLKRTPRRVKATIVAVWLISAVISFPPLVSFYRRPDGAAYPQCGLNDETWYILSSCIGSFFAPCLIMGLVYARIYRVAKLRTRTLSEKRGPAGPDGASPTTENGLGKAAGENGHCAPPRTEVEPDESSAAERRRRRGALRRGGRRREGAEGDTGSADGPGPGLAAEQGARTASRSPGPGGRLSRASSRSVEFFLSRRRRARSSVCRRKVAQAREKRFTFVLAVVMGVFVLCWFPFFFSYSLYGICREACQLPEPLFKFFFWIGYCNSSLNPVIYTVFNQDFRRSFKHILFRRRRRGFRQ
T2 sequence (P19328 whole entry): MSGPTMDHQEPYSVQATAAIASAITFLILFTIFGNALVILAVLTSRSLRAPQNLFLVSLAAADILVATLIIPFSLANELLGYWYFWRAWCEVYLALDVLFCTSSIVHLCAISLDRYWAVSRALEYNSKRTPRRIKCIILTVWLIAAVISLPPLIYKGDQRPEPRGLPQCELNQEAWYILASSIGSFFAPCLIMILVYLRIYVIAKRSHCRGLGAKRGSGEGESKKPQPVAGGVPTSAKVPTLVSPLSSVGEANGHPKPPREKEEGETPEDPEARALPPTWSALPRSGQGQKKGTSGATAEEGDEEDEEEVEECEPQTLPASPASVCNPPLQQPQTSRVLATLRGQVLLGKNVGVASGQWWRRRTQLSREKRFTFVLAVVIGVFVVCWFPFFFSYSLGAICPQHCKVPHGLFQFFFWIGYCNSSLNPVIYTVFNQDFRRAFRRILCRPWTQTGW
T2 sequence (P22909 whole entry): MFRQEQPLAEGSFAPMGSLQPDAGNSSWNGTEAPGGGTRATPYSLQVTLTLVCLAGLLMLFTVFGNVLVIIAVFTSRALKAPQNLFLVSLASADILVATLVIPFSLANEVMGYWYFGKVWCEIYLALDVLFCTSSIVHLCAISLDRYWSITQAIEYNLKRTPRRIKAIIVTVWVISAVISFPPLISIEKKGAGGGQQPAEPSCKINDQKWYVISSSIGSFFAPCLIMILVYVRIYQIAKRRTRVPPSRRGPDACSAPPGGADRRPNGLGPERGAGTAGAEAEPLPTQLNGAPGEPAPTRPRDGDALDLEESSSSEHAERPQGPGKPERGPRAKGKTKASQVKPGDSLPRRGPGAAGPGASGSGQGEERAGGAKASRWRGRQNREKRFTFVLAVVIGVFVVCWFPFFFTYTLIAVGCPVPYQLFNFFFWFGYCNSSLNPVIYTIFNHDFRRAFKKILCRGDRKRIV

Mus musculus [3] = experiment: In vivo antagonism of guanabenz-induced hypothermia in mice after intraperitoneal administration; format: functional; details: ip
In short: (§1)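 Male NMRI mice, 30-32 g, 5 per dose; test drug or vehicle given ip, then 5 min later guanabenz 1 mg/kg ip. Rectal temperature read by thermistor probe 25 min after guanabenz. Inhibition means temperature > 36 °C. […] Active dose range = doses inhibiting in more than 80% of animals.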

Mus musculus [4] = experiment: In vivo antagonism of guanabenz-induced hypothermia in mice after peroral administration at a dose of 10 mg/kg; format: functional; details: route oral
In short: (§2)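 Male NMRI mice (30-32 g), five per dose; vehicle or drug by oral gavage, guanabenz 1 mg/kg ip 35 min later. Rectal temperature by thermistor 25 min post-guanabenz; inhibition scored as temperature > 36 °C. Active range is doses giving inhibition in more than 80% of mice.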

Mus musculus [5] = experiment: In vivo antagonism of guanabenz-induced hypothermia in mice after intraperitoneal administration at a dose of 1 mg/kg; format: functional; details: ip; in short: as §1
Mus musculus [6] = experiment: In vivo antagonism of guanabenz-induced hypothermia in mice after intraperitoneal administration; […]; format: functional, organism-based; in short: as §1
Mus musculus [7] = experiment: In vivo antagonism of guanabenz-induced hypothermia in mice after peroral administration; Inactive; format: functional, organism-based
In short: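 Male NMRI mice (30-32 g), five per dose; vehicle or drug by oral gavage, guanabenz 1 mg/kg ip 35 min later. Rectal temperature by thermistor 25 min post-guanabenz; inhibition scored as temperature > 36 °C. […] Active range is doses giving inhibition in more than 80% of mice.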

Mus musculus [8] = experiment: In vivo antagonism of guanabenz-induced hypothermia in mice after peroral administration at a dose of 10-40 mg/kg; format: functional; details: po
In short: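 Male NMRI mice (30-32 g) dosed by oral gavage with drug or vehicle; 35 min later, guanabenz 1 mg/kg ip. Rectal temperature was taken 25 min after guanabenz with a thermistor probe. Inhibition meant temperature > 36 °C. Five mice were used per dose. The active dose range is the doses inhibiting hypothermia in more than 80% of animals.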

Mus musculus [9] = experiment: In vivo antagonism of guanabenz-induced hypothermia in mice after intraperitoneal administration at a dose of 2.5-10 mg/kg; format: functional; details: ip
In short: (§3)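 Male NMRI mice, 30-32 g, 5 per dose; test drug or vehicle given ip, then 5 min later guanabenz 1 mg/kg ip. Rectal temperature read by thermistor probe 25 min after guanabenz. Inhibition means temperature > 36 °C. Active dose range = doses inhibiting in more than 80% of animals.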

Mus musculus [10] = experiment: In vivo antagonism of guanabenz-induced hypothermia in mice after peroral administration at a dose of 2.5-40 mg/kg; format: functional; details: po; in short: as §2
Mus musculus [11] = experiment: In vivo antagonism of guanabenz-induced hypothermia in mice after intraperitoneal administration at a dose of 0.04-10 mg/kg; format: functional; details: ip; in short: as §1
Mus musculus [12] = experiment: In vivo antagonism of guanabenz-induced hypothermia in mice after intraperitoneal administration at a dose of 0.63-10 mg/kg; format: functional; details: ip; in short: as §3
Mus musculus [13] = experiment: In vivo antagonism of guanabenz-induced hypothermia in mice after intraperitoneal administration at a dose of 10-40 mg/kg; format: functional; details: ip; in short: as §1
Mus musculus [14] = experiment: In vivo antagonism of guanabenz-induced hypothermia in mice after intraperitoneal administration at a dose of 0.63 mg/kg; format: functional; details: ip; in short: as §1
Mus musculus [15] = experiment: In vivo antagonism of guanabenz-induced hypothermia in mice after intraperitoneal administration at a dose of 10 mg/kg; format: functional; details: ip; in short: as §1

D(2) dopamine receptor, sequence (P61169 whole entry): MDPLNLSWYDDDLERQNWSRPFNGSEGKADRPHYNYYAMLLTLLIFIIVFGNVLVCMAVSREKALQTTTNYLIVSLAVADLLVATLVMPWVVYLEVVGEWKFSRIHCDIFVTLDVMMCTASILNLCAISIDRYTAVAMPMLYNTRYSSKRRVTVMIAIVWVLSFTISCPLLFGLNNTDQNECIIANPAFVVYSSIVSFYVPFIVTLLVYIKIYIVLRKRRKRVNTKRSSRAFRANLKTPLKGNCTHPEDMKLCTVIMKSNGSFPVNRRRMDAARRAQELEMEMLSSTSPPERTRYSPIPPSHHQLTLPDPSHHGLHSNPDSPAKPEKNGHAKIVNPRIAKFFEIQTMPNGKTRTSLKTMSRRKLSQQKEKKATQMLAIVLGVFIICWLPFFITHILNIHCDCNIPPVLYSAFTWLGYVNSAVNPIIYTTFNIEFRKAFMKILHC

| Structure (SMILES) | IC50 (D(2) dopamine receptor) [µM] | IC50 [1] [µM] | IC50 [2] [µM] | also measured |
| --- | --- | --- | --- | --- |
| O=C1Nc2ccccc2CN1CCC1CCN(CC2COc3ccccc3O2)CC1 (stereo not given) | 0.016 | 0.018 | 0.005 |  |
| CC(C)c1cccc(C(C)C)c1N1CCN(CCC2CCN(CC3COc4ccccc4O3)CC2)C1=O (stereo not given) | 0.48 | 0.18 | 0.036 |  |
| O=C(NCCC1CCN(CC2COc3ccccc3O2)CC1)NCc1ccccc1 (stereo not given) |  |  |  | ED50 (Mus musculus [3]): 1.78 mg/kg |
| COc1ccccc1CC(=O)NCCC1CCN(CC2COc3ccccc3O2)CC1 (stereo not given) | 0.05 | 0.07 | 0.01 |  |
| COC(=O)[C@@H]1[C@H]2C[C@H]3c4[nH]c5ccccc5c4CCN3C[C@@H]2CC[C@@H]1O [YOHIMBINE] | 1.13 |  |  | ED50 (Mus musculus [4]): 1.23 mg/kg; ED50 (Mus musculus [5]): 0.56 mg/kg |
| O=C(Cc1ccccc1[N+](=O)[O-])NCCC1CCN(CC2COc3ccccc3O2)CC1 (stereo not given) | 0.0018 | 0.0115 | 0.001 |  |
| O=C(NC(=S)NCCC1CCN(CC2COc3ccccc3O2)CC1)c1ccccc1 (stereo not given) |  |  |  | NA (Mus musculus [6]): inactive; NA (Mus musculus [7]): inactive |
| Cc1cccc(C)c1N1CCN(CCC2CCN(CC3COc4ccccc4O3)CC2)C1=O (stereo not given) | 0.08 | 0.085 | 0.0018 | ED50 (Mus musculus [8]): 5.01 mg/kg; ED50 (Mus musculus [9]): 0.41 mg/kg |
| COc1cc(OC)c(N2CCN(CCC3CCN(CC4COc5ccccc5O4)CC3)C2=O)c(OC)c1 (stereo not given) | 0.32 | 0.2 | 0.0045 | ED50 (Mus musculus [9]): 0.41 mg/kg; ED50 (Mus musculus [10]): 1.07 mg/kg |
| S=C(NCCC1CCN(CC2COc3ccccc3O2)CC1)Nc1ccccc1 (stereo not given) |  |  |  | ED50 (Mus musculus [11]): 0.02 mg/kg |
| c1ccc2c(c1)OCC(C1=NCCN1)O2 (stereo not given) [IDAZOXAN] | > 10 |  |  | ED50 (Mus musculus [8]): 0.89 mg/kg; ED50 (Mus musculus [12]): 0.31 mg/kg |
| O=C1N(CCC2CCN(CC3COc4ccccc4O3)CC2)CCN1c1ccc(F)cc1 (stereo not given) |  |  |  | ED50 (Mus musculus [13]): 2.51 mg/kg |
| O=C(NCCC1CCN(CC2COc3ccccc3O2)CC1)Oc1ccccc1 (stereo not given) |  |  |  | NA (Mus musculus [6]): inactive; NA (Mus musculus [7]): inactive |
| COc1ccc(NC(=O)NCCC2CCN(CC3COc4ccccc4O3)CC2)cc1 (stereo not given) |  |  |  | ED50 (Mus musculus [14]): 0.27 mg/kg |
| O=C1Nc2ccccc2CN1CC1CCN(CC2COc3ccccc3O2)CC1 (stereo not given) | 0.55 | 0.07 | 0.025 |  |
| O=C(NCCC1CCN(CC2COc3ccccc3O2)CC1)Nc1ccc(O)cc1 (stereo not given) |  |  |  | NA (Mus musculus [6]): inactive |
| CCOc1cccc(OCC)c1N1CCN(CCC2CCN(CC3COc4ccccc4O3)CC2)C1=O (stereo not given) | 0.135 | 0.07 | 0.004 | ED50 (Mus musculus [10]): 0.53 mg/kg; ED50 (Mus musculus [15]): 0.89 mg/kg |
| O=C(NCCC1CCN(CC2COc3ccccc3O2)CC1)c1ccccc1[N+](=O)[O-] (stereo not given) | 0.025 | 0.02 | 0.002 |  |
| O=C(NCCC1CCN(CC2COc3ccccc3O2)CC1)C(c1ccccc1)c1ccccc1 (stereo not given) |  |  |  | NA (Mus musculus [6]): inactive; NA (Mus musculus [7]): inactive |
